Results as given in ChEMBL document CHEMBL3421619, “Nicotinic Acid Adenine Dinucleotide Phosphate Analogues Substituted on the Nicotinic Acid and Adenine Ribosides. Effects on ReceptorMediated Ca²⁺ Release” (J Med Chem, 2015).

Legend:
[1] = Activation of NAADP receptor in Strongylocentrotus purpuratus egg homogenates assessed as Ca2+ release by Fluo-3 dye based fluorometric assay
Summary of the method: (§1)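 Egg homogenate microsomes from S. purpuratus loaded with Ca2+ in presence of ATP and 3 μM fluo-3; analogue added at a range of concentrations and released Ca2+ read as fluorescence increase (excitation 490 nm, emission 535 nm) on a plate reader; pH 7.2; triplicate; EC50 from concentration–response; fold values relative to NAADP.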

[2] = Desensitization of NAADP receptor in Strongylocentrotus purpuratus egg homogenates assessed as inhibition of NAADP-induced Ca2+ release pre-treated for 7 mins before NAADP addition by Fluo-3 dye based fluorometric assay
Summary of the method: (§2)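 S. purpuratus egg homogenates pretreated 7 min with varying analogue concentrations, then challenged with saturating NAADP (1 μM); Ca2+ release read by fluo-3 fluorescence (ex 490/em 535 nm); IC50 for inhibition of release from concentration–response, triplicate, reported ± SEM with n; fold values relative to NAADP.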

[3] = system: Strongylocentrotus purpuratus; assay: Activation of NAADP receptor in Strongylocentrotus purpuratus egg homogenates assessed as Ca2+ release by Fluo-3 dye based fluorometric assay relative to NAADP; summary of the method: as §1
[4] = system: Strongylocentrotus purpuratus; assay: Displacement of [32P]NAADP from NAADP receptor in Strongylocentrotus purpuratus egg homogenates incubated for 90 mins by liquid scintillation counting method relative to NAADP
Summary of the method: (§3)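 Competition binding in filter plates: S. purpuratus egg homogenate incubated 90 min simultaneously with 0.2 nM [32P]NAADP and seven concentrations of test ligand; filtered, washed, filter-bound radioactivity counted by liquid scintillation; IC50 ± SEM with n; fold values relative to NAADP.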

[5] = system: Strongylocentrotus purpuratus; assay: Desensitization of NAADP receptor in Strongylocentrotus purpuratus egg homogenates assessed as inhibition of NAADP-induced Ca2+ release pre-treated for 7 mins before NAADP addition by Fluo-3 dye based fluorometric assay relative to NAADP; summary of the method: as §2
[6] = Displacement of [32P]NAADP from NAADP receptor in Strongylocentrotus purpuratus egg homogenates incubated for 90 mins by liquid scintillation counting method; summary of the method: as §3
[7] = system: Strongylocentrotus purpuratus; assay: Ratio of activation of NAADP receptor in Strongylocentrotus purpuratus egg homogenates by Ca2+ release assay to IC50 for desensitization of NAADP receptor in Strongylocentrotus purpuratus egg homogenates by Ca2+ release assay
[8] = system: Strongylocentrotus purpuratus; assay: Ratio of activation of NAADP receptor in Strongylocentrotus purpuratus egg homogenates by Ca2+ release assay to IC50 for NAADP receptor in Strongylocentrotus purpuratus egg homogenates by [32P]NAADP binding assay
[9] = Activation of NAADP receptor in sea urchin egg homogenates assessed as Ca2+ release; type: tissue-based, Echinoidea; summary of the method: as §1

SMILES	EC50 [1] [µM]	IC50 [2] [µM]	Ratio EC50 [3]	Ratio IC50 [4]	Ratio IC50 [5]	IC50 [6] [µM]	Ratio [7]	Ratio [8]	EC50 [9] [µM]
Nc1ncnc2c1ncn2[C@@H]1O[C@H](COP(=O)([O-])OP(=O)(O)OC[C@@H]2O[C@H]([n+]3cc(CCCO)cc(C(=O)O)c3)[C@@H](O)[C@H]2O)[C@@H](O)[C@H]1OP(=O)(O)O	4.43	0.122	172	132	260	0.049			
[N-]=[N+]=NCCCc1cc(C(=O)O)c[n+]([C@H]2O[C@@H](COP(=O)(O)OP(=O)([O-])OC[C@H]3O[C@@H](n4cnc5c(N)ncnc54)[C@H](OP(=O)(O)O)[C@@H]3O)[C@H](O)[C@@H]2O)c1	30.7	0.0456	1190	152	97	0.0563			
CC(=O)NCCCc1cc(C(=O)O)c[n+]([C@H]2O[C@@H](COP(=O)(O)OP(=O)([O-])OC[C@H]3O[C@@H](n4cnc5c(N)ncnc54)[C@H](OP(=O)(O)O)[C@@H]3O)[C@H](O)[C@@H]2O)c1	41.7	1.23	1620	4880	2620	1.8			
NCCCc1cc(C(=O)O)c[n+]([C@H]2O[C@@H](COP(=O)(O)OP(=O)([O-])OC[C@H]3O[C@@H](n4cnc5c(N)ncnc54)[C@H](OP(=O)(O)O)[C@@H]3O)[C@H](O)[C@@H]2O)c1	> 1000	674	> 33300	> 2e+06	1.43e+06	> 1000			
[N-]=[N+]=Nc1cc(C(=O)O)c[n+]([C@H]2O[C@@H](COP(=O)(O)OP(=O)([O-])OC[C@H]3O[C@@H](n4c(Br)nc5c(N)ncnc54)[C@H](OP(=O)(O)O)[C@@H]3O)[C@H](O)[C@@H]2O)c1	1360	0.576	52800	1000	1220	0.372			
CC(=O)Nc1cc(C(=O)O)c[n+]([C@H]2O[C@@H](COP(=O)(O)OP(=O)([O-])OC[C@H]3O[C@@H](n4cnc5c(N)ncnc54)[C@H](OP(=O)(O)O)[C@@H]3O)[C@H](O)[C@@H]2O)c1	0.626	0.0215	24.3	40.5	45.7	0.015			
CC(C)(C)OC(=O)NCCCc1cc(C(=O)O)c[n+]([C@H]2O[C@@H](COP(=O)(O)OP(=O)([O-])OC[C@H]3O[C@@H](n4cnc5c(N)ncnc54)[C@H](OP(=O)(O)O)[C@@H]3O)[C@H](O)[C@@H]2O)c1	160	0.942	6200	8840	2000	3.27			
Nc1ncnc2c1ncn2[C@@H]1O[C@H](COP(=O)([O-])OP(=O)(O)OC[C@@H]2O[C@H]([n+]3cc(O)cc(C(=O)O)c3)[C@@H](O)[C@H]2O)[C@@H](O)[C@H]1OP(=O)(O)O	1.93	0.0231	74.9	51	49.1	0.0189			
Nc1ncnc2c1nc(Br)n2[C@@H]1O[C@H](COP(=O)([O-])OP(=O)(O)OC[C@@H]2O[C@H]([n+]3cccc(C(=O)O)c3)[C@@H](O)[C@H]2O)[C@@H](O)[C@H]1OP(=O)(O)O	0.709	0.0153	27.5	42.4	32.6	0.0157			
CSc1cc(C(=O)O)c[n+]([C@H]2O[C@@H](COP(=O)(O)OP(=O)([O-])OC[C@H]3O[C@@H](n4cnc5c(N)ncnc54)[C@H](OP(=O)(O)O)[C@@H]3O)[C@H](O)[C@@H]2O)c1	0.151	0.0042	5.9	18.4	8.9	0.0068	100	100	
[N-]=[N+]=Nc1nc2c(N)ncnc2n1[C@@H]1O[C@H](COP(=O)([O-])OP(=O)(O)OC[C@@H]2O[C@H]([n+]3cccc(C(=O)O)c3)[C@@H](O)[C@H]2O)[C@@H](O)[C@H]1OP(=O)(O)O	0.0477	0.0006	1.8	1.9	1.3	0.0007			
Nc1ncnc2c1ncn2[C@@H]1O[C@H](COP(=O)(O)OP(=O)(O)OC[C@@H]2O[C@H]([n+]3cccc(C(=O)[O-])c3)[C@@H](O)[C@H]2O)[C@@H](O)[C@H]1OP(=O)(O)O [NICOTINIC ACID ADENINE DINUCLEOTIDE PHOSPHATE]	0.0258	0.00047				0.00037			0.02
